ChEMBL document CHEMBL2380245, “Synthesis and evaluation of 2,3-dinorprostaglandins: Dinor-PGD1 and 13-epi-dinor-PGD1 are peroxisome proliferator-activated receptor α/γ dual agonists” (Bioorg Med Chem Lett, 2013)
Activity calls are given as the source filed them. No cut-off for these calls is given here.

Tests used:
Assay type in all cases: cell-based
[1] = target: T1, Peroxisome proliferator-activated receptor gamma (Homo sapiens) (UniProt P37231); test: Agonist activity at PPARgamma (unknown origin) transfected in HEK293 cells at 1 to 30 uM by luciferase reporter gene assay
T1 sequence (whole entry): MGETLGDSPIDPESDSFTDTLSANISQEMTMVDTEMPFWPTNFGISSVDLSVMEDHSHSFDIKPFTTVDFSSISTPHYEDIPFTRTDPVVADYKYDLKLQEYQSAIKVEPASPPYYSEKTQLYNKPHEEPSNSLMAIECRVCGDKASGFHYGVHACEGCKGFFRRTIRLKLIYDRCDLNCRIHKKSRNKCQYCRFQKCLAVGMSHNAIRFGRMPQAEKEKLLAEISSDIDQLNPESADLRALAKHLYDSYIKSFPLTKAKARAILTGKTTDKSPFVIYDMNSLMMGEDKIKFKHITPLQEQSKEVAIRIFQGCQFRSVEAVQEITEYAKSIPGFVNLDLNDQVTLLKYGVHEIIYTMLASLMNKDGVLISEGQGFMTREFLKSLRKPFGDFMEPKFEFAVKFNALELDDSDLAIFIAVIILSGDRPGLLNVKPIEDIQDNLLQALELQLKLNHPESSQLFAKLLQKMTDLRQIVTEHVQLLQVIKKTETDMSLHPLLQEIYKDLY

[2] = target: T2, Peroxisome proliferator-activated receptor alpha (Homo sapiens) (UniProt Q07869); test: Agonist activity at PPARalpha (unknown origin) transfected in HEK293 cells at 1 to 30 uM by luciferase reporter gene assay
T2 sequence (whole entry): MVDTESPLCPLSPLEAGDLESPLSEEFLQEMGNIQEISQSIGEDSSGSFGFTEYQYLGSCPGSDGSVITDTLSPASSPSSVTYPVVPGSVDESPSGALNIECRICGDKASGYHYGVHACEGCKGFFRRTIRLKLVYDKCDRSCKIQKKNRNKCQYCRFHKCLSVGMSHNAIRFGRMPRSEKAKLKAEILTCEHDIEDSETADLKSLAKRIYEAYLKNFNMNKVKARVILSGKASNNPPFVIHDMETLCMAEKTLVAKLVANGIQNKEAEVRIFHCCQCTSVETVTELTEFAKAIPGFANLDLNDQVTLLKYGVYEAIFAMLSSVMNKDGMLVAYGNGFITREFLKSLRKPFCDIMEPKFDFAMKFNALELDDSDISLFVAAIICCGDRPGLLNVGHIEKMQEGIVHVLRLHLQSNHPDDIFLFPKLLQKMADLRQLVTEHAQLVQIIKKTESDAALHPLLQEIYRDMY

[3] = target: T3, Peroxisome proliferator-activated receptor delta (Homo sapiens) (UniProt Q03181); test: Agonist activity at PPARdelta (unknown origin) transfected in HEK293 cells at 10 uM by luciferase reporter gene assay
T3 sequence (whole entry): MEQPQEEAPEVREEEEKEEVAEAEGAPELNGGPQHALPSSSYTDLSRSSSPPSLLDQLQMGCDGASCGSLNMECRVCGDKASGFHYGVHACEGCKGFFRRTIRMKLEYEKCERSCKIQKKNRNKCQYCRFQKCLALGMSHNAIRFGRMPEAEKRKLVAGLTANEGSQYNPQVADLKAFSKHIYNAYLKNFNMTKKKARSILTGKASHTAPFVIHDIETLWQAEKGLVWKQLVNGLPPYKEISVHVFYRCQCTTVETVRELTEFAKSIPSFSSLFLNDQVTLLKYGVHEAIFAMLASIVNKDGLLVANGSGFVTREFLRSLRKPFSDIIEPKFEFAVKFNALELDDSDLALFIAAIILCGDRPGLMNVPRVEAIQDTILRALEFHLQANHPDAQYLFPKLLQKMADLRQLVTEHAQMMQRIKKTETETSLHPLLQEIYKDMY

[4] = target: T1, Peroxisome proliferator-activated receptor gamma (Homo sapiens); test: Agonist activity at PPARgamma (unknown origin) transfected in HEK293 cells at 10 uM by luciferase reporter gene assay
How it was run: (§1)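 Luciferase PPAR reporter assay in transfected HEK293 cells, run following a previously reported protocol. Each receptor was tested alongside a subtype-selective reference agonist as control: PPARα at 10 µM, PPARδ at 100 nM and PPARγ at 10 µM.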

[5] = target: T2, Peroxisome proliferator-activated receptor alpha (Homo sapiens); test: Agonist activity at PPARalpha (unknown origin) transfected in HEK293 cells at 10 uM by luciferase reporter gene assay; how it was run: as §1

SMILES | Activity [1] | Activity [2] | Activity [3] | Activity [4] | Activity [5]
CCCCC[C@H](O)/C=C/[C@H]1C(=O)C[C@H](O)[C@@H]1C/C=C\CCCC(=O)O | Active | Active | Active | Active | Active
CC(C)(Oc1ccc(C(=O)c2ccc(Cl)cc2)cc1)C(=O)O |  |  | Active | Active | Active
CCCCC[C@@H](O)/C=C/[C@H]1C(=O)C[C@H](O)[C@@H]1CCCCC(=O)O | Active | Active |  |  | Active
CC1(COc2ccc(CC3SC(=O)NC3=O)cc2)CCCCC1 (stereo not given) |  |  | Active | Active | Active

The next lines start with the values.

Activity [1] | Activity [2] | Activity [3] | Activity [4] | Activity [5] | SMILES
Active | Active |  |  | Active | CCCCC[C@H](O)/C=C/[C@H]1C(=O)C[C@H](O)[C@@H]1CCCCC(=O)O
 |  | Active | Active | Active | CCCCC/C=C/C=C1/C(=O)C=C[C@@H]1CCCCC(=O)O
